An excerpt weighted towards active compounds, which were near 2.2% of everything screened.
dFosB act = activators of delta FosB homodimer, primary screen, biochemical, fluorescence polarization, TAMRA-CDK5 oligo, single point; activation, % at 25 µM; AID 493131, 2011; purified delta FosB; percent of positive-control signal above neutral wells; 0.99% of 340,000 active;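 active means mean activation above about 17%, with every replicate also reaching it, limit read from the data, passing the limit was not always enough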
S100A4 inh HTS = inhibitors of S100A4-myosin IIA peptide binding, primary screen, biochemical, fluorescence polarization, TAMRA-MyoIIA peptide; AID 652163, 2013; inhibition, % at 10.7 µM; 0.14% of 360,000 active; Protein S100-A4 (Homo sapiens), P26447;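 active means mean inhibition of at least 70% across replicates, with every replicate also reaching that level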
Target sequence (P26447 whole entry, looked up): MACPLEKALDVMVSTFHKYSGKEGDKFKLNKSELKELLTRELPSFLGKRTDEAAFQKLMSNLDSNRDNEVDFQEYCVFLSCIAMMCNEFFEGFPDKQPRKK
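Material: S100A4 monomer (human). Medium: Calcium-containing HEPES buffer, pH 7.2. Probe or stimulus: labelled myosin peptide probe, 5 nM. Compound dosing: one concentration per compound. Timing: polarization read 5 min after assay mix addition, stable 5–60 min. Benchmarks: DMSO as neutral control, TFP as positive control.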
FGF22 binding = binders of human FGF22 protein, primary screen, FGF22 synaptogenesis inhibitor project, biophysical, thermal shift, single point; Fibroblast growth factor 22 (Homo sapiens), Q9HCT0; recombinant FGF22 thermal shift, SYPRO orange fluorescence; percent of sucrose octasulfate shift, DMSO zero; activity (Tm shift, normalised), % at 9.99 µM; 1.5% of 340,000 active; AID 651658, 2012;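 active means mean Tm shift, scaled 0 neutral to 100 positive control, at about 1.3% or above, every replicate too, limit read from the data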
Target sequence (Q9HCT0 whole entry, looked up): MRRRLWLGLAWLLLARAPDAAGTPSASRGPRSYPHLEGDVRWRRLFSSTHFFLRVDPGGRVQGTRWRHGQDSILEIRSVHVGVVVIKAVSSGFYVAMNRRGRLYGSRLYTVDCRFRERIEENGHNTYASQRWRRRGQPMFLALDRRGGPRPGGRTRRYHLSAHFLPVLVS
F508del corr = F508del CFTR correction, initial screen, CFBE line, single point. CFBE cells, YFP halide quenching; stimulated with forskolin plus potentiator P3; % fluorescence drop versus neutral controls. activity (quench increase), % at 7.58 µM. 0.36% of 350,000 active;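 active means mean added fluorescence quench of at least 8% versus neutral control, with both replicates also reaching 8%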;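 further: cells transiently co-express mutant CFTR-F508del with the halide-sensitive YFP; corrector assay measuring rescue of mutant channel to the surface after 24 h compound exposure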
Starred values were filed as active, the others as inactive; / = not tested or not shown.

SMILES	dFosB act	S100A4 inh HTS	FGF22 binding	F508del corr
O=C(O)CN1CCc2ccccc2C1	0	-4	43*	/
COc1cccc(CN2CC3(CN(C(=O)Nc4c(C)noc4C)C3)c3c([nH]c4cc(OC)ccc34)[C@H]2CO)c1	/	14	0	0
Cc1ccc2nc3c(c(C(=O)OCC(=O)NC4CCS(=O)(=O)C4)c2c1)CCCC3 (configuration not stated)	-16	0	43*	6
COc1cccc(/C=N/NC(=O)CNC(=O)/C=C\c2ccccc2)c1O	58*	1	0	3
CC(C)c1cc(CNC(=O)CCc2nnc(CCCc3ccccc3)o2)on1	-2	0	43*	2
CCC(C)[C@H](NS(=O)(=O)c1ccc(F)cc1Br)C(=O)OC (some centres not stated)	-7	-1	43*	1
CN(C)C(=O)c1ccc(-c2ccc([C@@H]3[C@H](CO)N4CCCCN(CC5CCOCC5)C[C@@H]34)cc2)cc1	/	17	0	1
C[C@@H]1CN([C@H](C)CO)C(=O)c2cc(-c3cccc(F)c3)cnc2O[C@H]1CN(C)C(=O)C1CCC1	/	7	0	-1
COc1cccc(C2c3[nH]c4ccccc4c3C[C@H]3C(=O)N(C4CCN(Cc5ccccc5)CC4)CC(=O)N23)c1 (some centres not stated)	38*	-8	0	0
CC1=Nc2cc(C(=O)NCCCOC(C)C)ccc2Sc2ccc(C)cc21	-13	-7	0	-3
COc1cc(NC(=O)c2ccccc2)c(OC)cc1NC(C)=O	-3	/	/	/
COc1ccc(C)cc1NS(=O)(=O)c1ccc2c(c1)N(C)CCO2	-2	84*	0	-1
C[C@@H]1CN([C@@H](C)CO)C(=O)c2cccc(NS(=O)(=O)c3cn(C)cn3)c2O[C@@H]1CN(C)C(=O)Nc1cccc2ccccc12	/	-5	0	-1
Cc1cc(C)c(/C=N/NC(=O)c2nnn(-c3nonc3N)c2CN2CCC(C)CC2)c(C)c1	-24	3	0	0
CN(c1cccc(NC(=O)c2ccc(C(C)(C)C)cc2)c1)S(C)(=O)=O	-6	-8	43*	-6
C[C@@H]1CN([C@@H](C)CO)C(=O)c2cccc(NC(=O)C3CCCCC3)c2O[C@H]1CN(C)Cc1ccc2c(c1)OCO2	/	16	0	1
C[C@@H]1CN([C@H](C)CO)C(=O)c2cc(NC(=O)NC3CCCCC3)ccc2O[C@@H]1CN(C)S(=O)(=O)c1ccccc1	/	3	0	-1
COc1ccc2sc3cccc(NCCN(C)C)c3c(=O)c2c1	/	2	0	12*
C[C@@H]1CN([C@@H](C)CO)C(=O)c2cc(-c3ccc(F)cc3)cnc2O[C@@H]1CN(C)Cc1cncnc1	/	6	0	2
CO[C@@]12[C@@H]3N[C@@H]3CN1C1=C(C(=O)C(N)=C(C)C1=O)[C@@H]2COC(N)=O	1	7	/	14*
O=C(Nc1cccc(Cl)c1)N1[C@@H]2CNC[C@H]1C2c1ccc(-c2ccccc2)cc1 (some centres not stated)	/	-21	/	-2
Cc1ccc(S(=O)(=O)Nc2ccc3c(c2)C(=O)N([C@@H](C)CO)C[C@H](C)[C@H](CN(C)C(=O)Nc2cccc4ccccc24)O3)cc1	/	30	0	0
Cc1cccc(NC(=O)C(=O)N/N=C/c2ccncc2)c1	-6	4	43*	3
C=CCCC(=O)Nc1nc(C)c(-c2csc(Nc3cc(OC)ccc3OC)n2)s1	1	-4	0	8.8*
Fc1ccc(/C=N/Nc2ccccn2)cc1	-1	-4	44*	4
SMILES	dFosB act	S100A4 inh HTS	FGF22 binding	F508del corr
COc1ccc2c(c1OC)CN(C)CCc1cc3c(cc1C(=O)C2)OCO3	2	0	43*	-2
CCCCN(C(=O)CSc1nn(-c2ccc(F)cc2)c(=S)s1)c1c(N)n(CCCC)c(=O)[nH]c1=O	-3	-3	0	-3
C=CCOc1ccc(C[C@H](N)C(=O)NC[C@H]2O[C@@H](n3ccc(N)nc3=O)[C@H](O)[C@@H]2O)cc1	/	-4	43*	1
O=C1OC(Cc2ccccc2)(c2ccccc2)c2ccccc21 (configuration not stated)	/	-1	44*	3
COc1cc(NC(=O)Cc2c(C(=O)O)n(C)c3ccccc23)cc(OC)c1OC	-3	2	43*	-3
CC(/C=C/c1ccc(O)cc1)=NNc1ccccc1	-7	2	1	18*
Cc1ccc(C(F)(F)F)cc1NC(N)=S	4	10	44*	-2

Compound activity (PubChem)
